Laboratory results taken from ChEMBL document CHEMBL2346570, “Small-molecule inhibitors of cytokine-mediated STAT1 signal transduction in β-cells with improved aqueous solubility” (J Med Chem, 2013).
Values after ≈ are worked out from the molar mass of the structure shown. Active and inactive are the calls of the source. The calls are words filed in the database; no cut-off is given here.

What was measured:
[1] = Thermodynamic solubility in PBS at pH 7.4 after 24 hrs by UPLC-MS analysis; format: physicochemical; details: for solubility thermodynamic at 24 h: PBS, pH 7.4, read-out: Therm_solubility
How it was run: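 Thermodynamic solubility assay in phosphate buffered saline, pH 7.4.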

[2] = Cytoprotective activity in rat INS-1E cells assessed as suppression of cytokine-induced caspase-3/7 activation after 48 hrs by luminescence assay relative to control; format: functional
How it was run: (§1)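 INS-1E β-cells exposed to a cytokine mixture (IFN-γ at 500 ng/mL; IL-1β and TNF-α lowered 20- and 10-fold from standard levels) with compound for 48 h; caspase-3/7 activation read as apoptosis. IC50 from dose-response in three replicates; maximum activity expressed as % rescue from cytokine-induced caspase-3/7 activation.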

[3] = Cytoprotective activity in rat INS-1E cells assessed as suppression of cytokine-induced caspase-3/7 activation after 48 hrs by luminescence assay; format: functional, cell-based; how it was run: as §1
INS-1E [4] = test: Inhibition of IFNgamma-induced JAK1/JAK2 signaling in rat INS-1E cells assessed as STAT1 nuclear translocation at 10 uM after 30 mins by immunofluorescence assay; format: cell-based
How it was run: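 IFN-γ-stimulated INS-1E β-cells, with or without compound, for 30 min; cells fixed and STAT1 subcellular (cytoplasm vs nucleus) localization monitored by immunofluorescence imaging.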

INS-1E [5] = test: Effect on total STAT1 level in rat INS-1E cells at 10 uM after 30 mins by Western blotting analysis; format: functional, cell-based
INS-1E [6] = test: Inhibition of JAK1/JAK2 in rat INS-1E cells assessed as inhibition of IFNgamma-induced STAT1 phosphorylation at Tyr701 and Ser727 at 10 uM after 30 mins by Western blotting analysis; format: cell-based
How it was run: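 INS-1E β-cells treated with IFN-γ with or without compound for 30 min; STAT1 phosphorylation at Tyr701 and Ser727 assessed by Western blotting.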

solubility thermodynamic at 24 h [1] [µM] | IC50 [3] [µM] | Therm_solubility ([1]; buffer, pH 7.4, 24 h) [µM] | Compound | %max [2] [%] | inhibition (INS-1E [4]) | inhibition (INS-1E [5]) | inhibition (INS-1E [6])
138 (≈ 93.6 µg/mL) | 1.62 | – | C[C@@H]1CN([C@@H](C)CO)C(=O)c2cccc(NC(=O)Nc3cccc4ncccc34)c2O[C@H]1CN(C)S(=O)(=O)c1ccc2c(c1)OCCO2 | 41 | – | – | –
11.2 (≈ 7.71 µg/mL) | 4.74 | – | C[C@@H]1CN([C@@H](C)CO)C(=O)c2cccc(NC(=O)N(C)c3cccc4ccccc34)c2O[C@H]1CN(C)S(=O)(=O)c1ccc2c(c1)OCCO2 | 15 | – | – | –
0.1 (≈ 0.0689 µg/mL) | > 20 | – | C[C@@H]1CN([C@@H](C)CO)C(=O)c2cccc(NC(=O)NCc3cccc4ccccc34)c2O[C@H]1CN(C)S(=O)(=O)c1ccc2c(c1)OCCO2 | – | inactive | inactive | inactive
60.5 (≈ 40.9 µg/mL) | 4.65 | – | C[C@@H]1CN([C@@H](C)CO)C(=O)c2cccc(NC(=O)Nc3cccc4cnccc34)c2O[C@H]1CN(C)S(=O)(=O)c1ccc2c(c1)OCCO2 | 59 | – | – | –
30.3 (≈ 20.5 µg/mL) | > 20 | – | C[C@@H]1CN([C@@H](C)CO)C(=O)c2cccc(NC(=O)Nc3ccnc4ccccc34)c2O[C@H]1CN(C)S(=O)(=O)c1ccc2c(c1)OCCO2 | – | – | – | –
– | 1.66 | 0.1 | C[C@@H]1CN([C@@H](C)CO)C(=O)c2cccc(NC(=O)Nc3cccc4ccccc34)c2O[C@H]1CN(C)S(=O)(=O)c1ccc2c(c1)OCCO2 | 71 | Active | inactive | Active
0.7 (≈ 0.473 µg/mL) | 1.05 | – | C[C@@H]1CN([C@@H](C)CO)C(=O)c2cccc(NC(=O)Nc3nccc4ccccc34)c2O[C@H]1CN(C)S(=O)(=O)c1ccc2c(c1)OCCO2 | 21 | – | – | –
84.9 (≈ 57.4 µg/mL) | 4.1 | – | C[C@@H]1CN([C@@H](C)CO)C(=O)c2cccc(NC(=O)Nc3cncc4ccccc34)c2O[C@H]1CN(C)S(=O)(=O)c1ccc2c(c1)OCCO2 | 31 | – | – | –
101 (≈ 68.5 µg/mL) | – | – | C[C@@H]1CN([C@@H](C)CO)C(=O)c2cccc(NC(=O)Nc3cccc4ccncc34)c2O[C@H]1CN(C)S(=O)(=O)c1ccc2c(c1)OCCO2 | – | – | – | –
1.8 (≈ 1.22 µg/mL) | 3.26 | – | C[C@@H]1CN([C@@H](C)CO)C(=O)c2cccc(NC(=O)Nc3cccc4cccnc34)c2O[C@H]1CN(C)S(=O)(=O)c1ccc2c(c1)OCCO2 | 69 | Active | inactive | Active
